Experimental data reported in PubChem BioAssay AID652163 (Broad Institute, 2013).
Values joined by “and” are separate entries in the source; they are usually repeats but may differ in a detail not shown here. Identical values can stand only once. The whole screen tested about 360,000 compounds, of which about 500 (0.14%) were called active. The sample holds actives, similar compounds and a random draw of the others, so the mix is not that of the screen. A number with no mark means an inactive call.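 How the source made its calls: active means mean inhibition of at least 70% across replicates, with every replicate also reaching that level; inconclusive means mean inhibition reaches 70% but some replicates fall short; inactive means mean inhibition below 70%.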

These compounds were tested against Protein S100-A4 (Homo sapiens) (UniProt P26447) (assay: human S100A4 protein-peptide interaction blockers – biochemical, fluorescence polarization, TAMRA-MyoIIA peptide, primary screen (AID 652163)). Details: at 10.7 µM, stronger effect = higher value.
Sequence of Protein S100-A4 (Homo sapiens) (P26447 whole entry, looked up): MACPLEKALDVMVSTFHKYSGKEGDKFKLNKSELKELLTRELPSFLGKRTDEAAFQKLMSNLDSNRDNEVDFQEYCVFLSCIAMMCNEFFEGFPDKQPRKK
Method in brief: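 Compound dosing: one dose per compound; test system: human S100A4 monomer with TAMRA-labelled myosin IIA peptide; probe or stimulus: TAMRA-labelled myosin IIA heavy-chain peptide probe, 5 nM; medium: HEPES buffer with Ca2+, pH 7.2; schedule: 5 min incubation before reading; benchmarks: neutral control DMSO, positive control TFP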

| Compound | inhibition |
| --- | --- |
| COCC#Cc1ccc([C@@H]2[C@H]3CN(C(=O)C4CCOCC4)CC(=O)N3[C@H]2CO)cc1 | 10.1% |
| CO[C@H]1CN(C)C(=O)c2cc(NS(=O)(=O)c3ccccc3)ccc2OC[C@H](C)NC[C@@H]1C | -2.03% |
| O=C(NCC1CC1)[C@@H]1[C@@H](CO)[C@@H]2Cn3c(ccc(-c4ccccc4)c3=O)[C@H]1N2C(=O)C1CC1 | 5.45% |
| CCCC#Cc1ccc([C@@H]2[C@@H](CO)N3C(=O)CN(C(=O)Nc4ccc(F)cc4)C[C@@H]23)cc1 | 5.06% |
| Cc1noc(C)c1S(=O)(=O)N(C)C[C@H]1OCc2cn(nn2)CCCC(=O)N([C@H](C)CO)C[C@H]1C | -10.8% |
| NCC[C@H]1CC[C@H](NC(=O)C2CC2)[C@@H](CO)O1 | 4.1% |
| CCCNC(=O)[C@@H]1[C@@H](CO)[C@@H]2Cn3c(cccc3=O)[C@H]1N2C(=O)C1CCC1 | 6.67% |
| C[C@@H]1CN([C@H](C)CO)C(=O)c2cc(NC(=O)Cn3cnnn3)ccc2O[C@@H]1CN(C)CC1CC1 | 13.2% |
| CCCNC(=O)N1CC(=O)N2[C@H](CO)[C@@H](c3ccc(-c4ccc(F)cc4)cc3)[C@H]2C1 | 120% (active) |
| COc1cccc(C#Cc2cnc3c(c2)C(=O)N([C@@H](C)CO)C[C@H](C)[C@H](CN(C)CC2CC2)O3)c1 | -46.8% |
| C[C@@H]1CN([C@H](C)CO)C(=O)c2cc(NC(=O)CCCCCC(=O)Nc3ccccc3N)ccc2O[C@H]1CN(C)C(=O)Nc1ccc(C(F)(F)F)cc1 | -13% |
| C[C@@H]1CN([C@@H](C)CO)C(=O)c2cccc(NC(=O)Nc3ccc(F)cc3)c2O[C@@H]1CN(C)Cc1ccc(C(=O)O)cc1 | 16.9% |
| COCC#Cc1cnc2c(c1)C(=O)N([C@@H](C)CO)C[C@@H](C)[C@H](CN(C)C(=O)Nc1ccccc1OC)O2 | 5.05% |
| C[C@@H]1CN([C@@H](C)CO)S(=O)(=O)c2ccc(C#CCC3CCCC3)cc2O[C@H]1CN(C)Cc1ccc(C(=O)O)cc1 | -3.27% |
| C[C@@H]1CN([C@@H](C)CO)C(=O)c2cc(C3=CCCC3)cnc2O[C@H]1CN(C)Cc1ccccc1F | 0.298% |
| CO[C@H]1CN(C)C(=O)c2ccc(NC(=O)Nc3ccc4c(c3)OCO4)cc2OC[C@H](C)NC[C@H]1C | 6.05% |
| Cc1ccc(CN(C)C[C@H]2OCc3cn(nn3)CCCC(=O)N([C@@H](C)CO)C[C@H]2C)cc1 | -1.4% |
| C[C@H]1CN([C@@H](C)CO)C(=O)c2cccc(NC(=O)Nc3ccc(C(F)(F)F)cc3)c2O[C@H]1CN(C)CC1CCCCC1 | 0.766% |
| Cc1cccc(S(=O)(=O)N2C[C@@H]3[C@H](c4ccccc42)[C@@H](CO)N3C(=O)c2ccccc2)c1 | 3.03% |
| CCCNC(=O)N1C[C@H](O)COC[C@H]2O[C@@H](CC(=O)NCc3ccncn3)CC[C@@H]21 | 1.59% |

| Compound | inhibition |
| --- | --- |
| CC(C)CC#Cc1ccc([C@H]2[C@H]3CN(C(=O)c4cnccn4)CC(=O)N3[C@H]2CO)cc1 | 1.39% |
| CN(C)C(=O)c1cccc(-c2ccc(C3[C@H]4CNC[C@@H]3N4C(=O)Nc3ccccc3F)cc2)c1 (stereo not given in full) | -26.3% and -7.38% |
| CN(C)C(=O)c1ccc(-c2ccc([C@@H]3[C@@H](CO)N4CCCCN(CC5CC5)C[C@H]34)cc2)cc1 | 11.7% |
| C/C=C/c1ccc([C@H]2[C@@H](CO)N[C@@H]2CN(CC)C(=O)CN2CCOCC2)cc1 | -4.11% |
| CC(C)C#Cc1ccc2c(c1)O[C@@H](CN(C)C(=O)NC(C)C)[C@H](C)CN([C@H](C)CO)S2(=O)=O | 106% (active) |
| COc1ccc(CN(C)C[C@H]2Oc3ccc(NC(=O)Cn4cnnn4)cc3CC(=O)N([C@@H](C)CO)C[C@@H]2C)cc1 | 6.98% |
| COCC(=O)N1CC(=O)N2[C@H](CO)[C@@H](c3ccc(C#CC4CCCCC4)cc3)[C@@H]2C1 | -8.44% |
| C[C@H](CO)N1C[C@H](C)[C@@H](CN(C)CC2CC2)Oc2ccc(NC(=O)CCCN(C)C)cc2CC1=O | -0.322% |
| C[C@H]1CN([C@@H](C)CO)C(=O)c2cccc(NC(=O)c3ccncc3)c2O[C@H]1CN(C)C | 13.8% |
| COc1ccc(CCNC(=O)CN(c2ccccc2)S(=O)(=O)c2ccccc2)cc1 | 0.0805% |
| C[C@@H]1CN([C@H](C)CO)C(=O)c2cccc(NS(=O)(=O)c3ccc(Cl)cc3)c2O[C@H]1CN(C)C(=O)NC1CCCCC1 | 3.25% |
| N#C[C@H]1[C@@H](c2ccccc2C2=CCCC2)[C@H](CO)N1C(=O)c1cccc(F)c1 | 7.35% |
| C/C=C/c1ccccc1[C@@H]1[C@@H](CO)N(S(=O)(=O)c2cccc(F)c2)[C@H]1C#N | 15.1% |
| CO[C@@H]1CN(C)C(=O)c2ccc(NS(=O)(=O)c3cccc(F)c3)cc2OC[C@H](C)N(C(=O)Cc2cccnc2)C[C@@H]1C | 0.669% |
| CN1C(=O)c2cc(NC(=O)C3CCCC3)ccc2OC[C@H]2O[C@H](CC(=O)NCc3ccccc3F)CC[C@H]21 | -2.52% |
| CN1C(=O)c2cc(NC(=O)C3CCC3)ccc2OC[C@@H]2O[C@@H](CC(=O)NCc3ccccc3F)CC[C@@H]21 | 88.8% (active) |
| O=C(Nc1cccc(C(F)(F)F)c1)c1ccc(N2CCNCC2)c([N+](=O)[O-])c1 | -2.54% |
| O=C([C@H]1N[C@H]2c3ccc(-c4ccccc4)c(=O)n3C[C@H]2[C@@H]1CO)N1CCOCC1 | -1.77% |
| CCOc1ccc(N(CC(=O)NCCc2ccc(F)cc2)S(=O)(=O)c2ccccc2)cc1 | -1.04% |
| C[C@@H]1CN([C@@H](C)CO)C(=O)c2cc(NC(=O)c3ccncc3)ccc2O[C@@H]1CN(C)Cc1ccncc1 | 106% (active) |
